# From ChEMBL document CHEMBL1129059, “Antitumor properties of some 2-[(dimethylamino)methyl]phenylgold(III) complexes” (J Med Chem, 1996)
# pIC50: −log10 of the molar value.
# Columns and labels:
# CH1 [1] = assay: Compound was tested for in vitro growth inhibition of Ovarian carcinoma cell line panel CH1-R; assay type: functional, cell-based
# Method in brief: (§1)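 Ovarian lines grown as monolayers in DMEM with 10% FBS, insulin, hydrocortisone and L-glutamine under 6% CO2. Cells were seeded at 3–5 × 10³/well and left to attach overnight. Compounds were freshly dissolved in DMA or water and applied for 96 h in quadruplicate wells. Growth was measured by SRB and reported as IC50.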
# SK-OV-3 [2] = assay: Compound was tested for in vitro growth inhibition of Ovarian carcinoma cell line panel SK-OV-3; assay type: functional, cell-based, Homo sapiens; method in brief: as §1
# ZR-75-1 = assay: Compound was tested for in vitro growth inhibition of primary panel tumor cell line ZR-75-1; assay type: functional, cell-based, Homo sapiens
# Method in brief: (§2)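 Primary-panel lines kept in L15, RPMI 1640 plus pyruvate, or MEM, each with 10% FBS. Cells were seeded at 5×10^4–10^5 cells/mL, preincubated 24 h, then exposed 4 h to 0–200 μg/mL from a 2 mg/mL stock in 10% DMA/PBS. After washout and 72 h further growth, cells were read by SRB. IC50 was the concentration giving 50% survival versus untreated controls.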
# HT-29 = assay: Compound was tested for in vitro growth inhibition of primary panel tumor cell line HT-29/219; assay type: functional, cell-based, Homo sapiens; method in brief: as §2
# CH1 [3] = assay: Compound was tested for in vitro growth inhibition of Ovarian carcinoma cell line panel CH1; assay type: functional, cell-based; method in brief: as §1
# SW-620 [4] = assay: Compound was tested for in vitro growth inhibition of primary panel tumor cell lines SW620; assay type: functional, cell-based, Homo sapiens; method in brief: as §2
# A2780 [5] = assay: Compound was tested for in vitro growth inhibition of Ovarian carcinoma cell line panel A2780; assay type: functional, cell-based, Homo sapiens; method in brief: as §1
# HT-1376 = assay: Compound was tested for in vitro growth inhibition of primary panel tumor cell line HT1376; assay type: functional, cell-based, Homo sapiens; method in brief: as §2
# [6] = Solubility at 25 degrees Celsius in 1-Octanol; assay type: physicochemical
# Method in brief: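 A sample was tumbled in 1-octanol at 25 °C for 24 h and filtered. An aliquot was evaporated and the residue taken up in dilute aqua regia. Gold content was determined as for the aqueous samples, with indium as internal standard.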
# [7] = Solubility at 25 degrees Celsius in water; assay type: physicochemical; details: buffer
# Method in brief: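 5–10 mg sample was tumbled in 5.0 mL water at 25 °C for 24 h and filtered. The solution was diluted as needed and gold was quantified with 1 ppm indium as internal standard.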
# HX62 cell line = assay: Compound was tested for in vitro growth inhibition of Ovarian carcinoma cell line panel HX62; assay type: functional, cell-based, Homo sapiens; method in brief: as §1
# SW 1116 = assay: Compound was tested for in vitro growth inhibition of primary panel tumor cell line SW1116; assay type: functional, cell-based, Homo sapiens; method in brief: as §2
# SK-OV-3 [8] = assay: Compound was tested for in vitro growth inhibition of primary panel tumor cell lines SK-OV-3; assay type: functional, cell-based, Homo sapiens; method in brief: as §2
# A2780 [9] = assay: Compound was tested for in vitro growth inhibition of Ovarian carcinoma cell line panel A2780-R; assay type: functional, cell-based, Homo sapiens; method in brief: as §1
# SW-620 [10] = assay: Compound was tested for in vitro growth inhibition of primary panel tumor cell line SW620; assay type: functional, cell-based, Homo sapiens; method in brief: as §2
# SK-OV-3 [11] = assay: Compound was tested for in vitro growth inhibition of primary panel tumor cell line SK-OV-3; assay type: functional, cell-based, Homo sapiens; method in brief: as §2
# SK-OV-3 [12] = assay: Compound was tested for in vitro growth inhibition of Ovarian carcinoma cell line panelSK-OV-3; assay type: functional, cell-based, Homo sapiens; method in brief: as §1
# [13] = Range is evaluated. (Highest IC50/Lowest IC50); assay type: functional
# [14] = Range is evaluated.; assay type: functional
pIC50 (SK-OV-3 [2]),pIC50 (HT-29),pIC50 (SW-620 [4]),pIC50 (A2780 [5]),pIC50 (HT-1376),Solubility [6],Solubility [7],pIC50 (SK-OV-3 [8]),pIC50 (A2780 [9]),pIC50 (SW-620 [10]),pIC50 (SK-OV-3 [11]),pIC50 (SK-OV-3 [12]),Substance,pIC50 (CH1 [1]),pIC50 (ZR-75-1),pIC50 (CH1 [3]),pIC50 (HX62 cell line),pIC50 (SW 1116),Range [13],Range [14]
3.97,4.17,3.55,5.46,4.89,> 5280 µM,> 5230 µM,4.89,4.46,,,,"Acetato[2-(dimethylamino)methyl]phenyl-C,N]gold-(III)",4.92,4.35,4.96,4.47,3.62,,
4.41,4.60,,5.70,5.17,780 µM,130 µM,,4.59,4.29,4.70,,"Bis(thiocyanato)[2-(dimethylamino)methyl]phenyl-C,N]gold-(III)",4.96,4.47,5.00,4.51,4.33,,
,4.26,3.91,5.09,4.52,920 µM,250 µM,4.35,4.33,,,3.96,"Dichloro[2-(dimethylamino)methyl]phenyl-C,N]gold-(III)",4.66,4.57,4.89,4.24,3.92,,
,,,,,,,,,,,,"Oxalato[2-(dimethylamino)methyl]phenyl-C,N]gold-(III) Hemihydrate",,,,,,21.5,11.4
4.52,4.44,,5.57,4.96,3570 µM,3580 µM,4.96,4.80,4.17,,,"Malonato[2-(dimethylamino)methyl]phenyl-C,N]gold-(III)",5.48,4.44,5.57,4.57,4.10,,
